Experimental findings from ChEMBL document CHEMBL1212801, “Inhibitor resistance in the KPC-2 beta-lactamase, a preeminent property of this class A beta-lactamase” (Antimicrob Agents Chemother, 2010) are described below.

Molecules are shown by their SMILES. Values after ≈ are worked out from the molar mass of the structure shown. Active and inactive are the calls of the source. No cut-off for these calls is given here.

Test [1] has as its system Escherichia coli str. K-12 substr. DH10B. Kind of test: Km for Escherichia coli DH10B beta-lactamase KPC-2.
For test [2] the test system is unchanged. Kind of test: Ratio of Kinact to Km for Escherichia coli DH10B beta-lactamase KPC-2.
The test system is the same in test [3]. Briefly: Ratio of Kcat to Kinact for Escherichia coli DH10B beta-lactamase KPC-2.
Test [4] shares this test system. Briefly: Inhibition of Escherichia coli DH10B beta-lactamase KPC-2 assessed as residual activity at 25 to 200 uM after 24 hrs by diode array spectrophotometry.
Test [5] shares this test system. Briefly: Inhibition of Escherichia coli DH10B beta-lactamase KPC-2 at 0.025 mM by UVD spectroscopy.
For test [6] the test system is unchanged. Briefly: Inhibition of Escherichia coli DH10B beta-lactamase KPC-2 assessed as residual activity at 25 to 200 uM after 24 hrs by diode array spectrophotometry; values are per cent of control.
Test [7] shares this test system. Kind of test: Inhibition of Escherichia coli DH10B beta-lactamase KPC-2 assessed as residual activity at 25 to 200 uM after 72 hrs by diode array spectrophotometry.
Test [8] deals with Klebsiella pneumoniae. Kind of test: Antimicrobial activity against Klebsiella pneumoniae 1534 harboring beta lactamase KPC-2 by CLSI method. Type of test: functional. Summed up: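 […] agar dilution MICs per CLSI, using a Steers replicator spotting 10^4 CFU per spot. For clavulanic acid and sulbactam, ampicillin was fixed at 50 mg/liter while inhibitor was increased. Piperacillin-tazobactam was tested at 8:1. Test inhibitors were held at 4 mg/liter while piperacillin, imipenem or cefotaxime was increased.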

Test [9] relates to Escherichia coli. Briefly: Antimicrobial activity against Escherichia coli DH10B harboring beta lactamase KPC-2 by CLSI method. The settings on record: K-12 DH10B.
The test system of test [10] is Escherichia coli. Briefly: Antimicrobial activity against Escherichia coli DH10B by CLSI method. As to conditions: K-12 DH10B.
The nature of test [11]: (§1) Activity at Escherichia coli DH10B beta-lactamase KPC-2 by diode array spectrophotometry. Details: species or system Escherichia coli str. K-12 substr. DH10B.
Test [12] has as its system Escherichia coli str. K-12 substr. DH10B. Described as §1.
Test [13] shares this test system. Briefly: Ratio of Kcat to Km for Escherichia coli DH10B beta-lactamase KPC-2. The essentials:
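Steady-state assay on a diode array spectrophotometer with 10 nM purified KPC-2 and substrates at 5–200 μM, in 10 mM PBS pH 7.4 at room temperature. Spontaneous imipenem hydrolysis was subtracted. Vmax and Km came from a nonlinear least-squares Michaelis-Menten fit.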

Turning to `CC1(C)[C@H](C(=O)O)N2C(=O)C[C@H]2S1(=O)=O`, the Km in test [1] came out at 135 µM. Further, the kinact/Km in test [2] is 1200 M⁻¹ s⁻¹. Moreover, the kcat/kinact in test [3] was determined as 1000. In addition, the Activity in [4] turned out to be 50%.

Turning to `C[C@]1(Cn2ccnn2)[C@H](C(=O)O)N2C(=O)C[C@H]2S1(=O)=O`, the Km in test [1] is 78.5 µM. In addition, in test [2], the kinact/Km is 2500 M⁻¹ s⁻¹. Also, the kcat/kinact in test [3] was found to be 500. Further, the Activity in [4] stood at 50%.

For the compound `O=C(O)C1=CSC2/C(=C\c3cc4n(n3)CSC4)C(=O)N12` (stereo not given), in test [1], the Km is 0.06 µM. Moreover, in test [2], the kinact/Km came to 180000 M⁻¹ s⁻¹. The kcat/kinact in test [3] came out at 250. Moreover, the inhibition entry in test [5] was “Active”. In addition, the residual activity in [6] stood at 20%.

On to `O=C(O)[C@H]1/C(=C/CO)O[C@@H]2CC(=O)N21`, for which the Activity in test [7] was found to be 5%. Moreover, in test [1], the Km was 8.4 µM. The kinact/Km in test [2] came out at 3600 M⁻¹ s⁻¹. For the same compound, in test [3], the kcat/kinact came to 2500.

Consider `CC1(C)S[C@@H]2[C@H](NC(=O)[C@H](N)c3ccccc3)C(=O)N2[C@H]1C(=O)O` [AMPICILLIN], for which the MIC in [8] stood at 8190 µg/mL (≈ 23400 µM); in test [9], 4100 µg/mL (≈ 11700 µM); in [10], 1 µg/mL (≈ 2.86 µM).

With `CO/N=C(\C(=O)N[C@@H]1C(=O)N2C(C(=O)O)=C(COC(C)=O)CS[C@H]12)c1csc(N)n1` [CEFOTAXIME], the MIC in [8] is 16 µg/mL (≈ 35.1 µM); in test [9], 8 µg/mL (≈ 17.6 µM); in [10], 0.06 µg/mL (≈ 0.132 µM). Affinity in test [11] was put at a Ki of 120 µM. Further, the kcat in test [12] was 78 s⁻¹. Besides, the kcat/Km in test [13] was 0.6 µM/s.

Regarding `C[C@@H](O)[C@H]1C(=O)N2C(C(=O)O)=C(SCCNC=N)C[C@H]12` [IMIPENEM ANHYDROUS], the MIC in test [8] and in test [9] was 8 µg/mL (≈ 26.7 µM) each time. Affinity in [11] was put at a Ki of 19 µM. In addition, the kcat in [12] was 19 s⁻¹. In addition, the kcat/Km in test [13] worked out at 1 µM/s.

`O=C(Cc1cccs1)N[C@@H]1C(=O)N2C(C(=O)O)=C(/C=C/c3ccc([N+](=O)[O-])cc3[N+](=O)[O-])CS[C@H]12` [NITROCEFIN] came in with a Ki in [11] of 5 µM. The kcat in [12] came out at 30 s⁻¹. Also, the kcat/Km in [13] was determined as 6.4 µM/s.

Regarding `CCN1CCN(C(=O)N[C@@H](C(=O)N[C@@H]2C(=O)N3[C@@H]2SC(C)(C)[C@@H]3C(=O)O)c2ccccc2)C(=O)C1=O` [PIPERACILLIN], the figures for the minimum inhibitory concentration (MIC) in [8], in test [9] and in [10] were 1020 µg/mL (≈ 1980 µM), 1020 µg/mL (≈ 1980 µM) and 2 µg/mL (≈ 3.86 µM), respectively. The compound further yielded a Ki in test [11] of 16 µM. For the same compound, the kcat in [12] worked out at 17 s⁻¹. Also, the kcat/Km in [13] was found to be 1.1 µM/s.
